In ChEMBL document CHEMBL5338772, “Stereochemical Control of Splice Modulation in FD-895 Analogues” (J Med Chem, 2023):
Activity calls are given as the source filed them. The calls are words filed in the database; no cut-off is given here.

Columns and labels:
DNAJB1 pre-mRNA [1] = test: Modulation of splicing in DNAJB1 pre-mRNA in human HCT-116 cells assessed as intron 2 retention level at 8.6 uM incubated for 4 hrs by qRT-PCR analysis; assay type: functional, cell-based; conditions: filed as modulator
SF3B1 pre-mRNA [2] = test: Modulation of splicing in SF3B1 pre-mRNA in human HCT-116 cells assessed as intron 13 retention level at 8.6 uM incubated for 4 hrs by qRT-PCR analysis; assay type: functional, cell-based; conditions: filed as modulator
How it was run: (§1)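 HCT-116 cells in supplemented McCoy's 5a, compound added from DMSO stock to a final 0.5% DMSO, 4 h at a single standardized concentration per analogue. Total RNA isolated and DNase-treated (1 µg). qPCR used 2.5 µM each primer on 5 ng cDNA, 40 cycles. Intron retention was computed by the 2^-CT method relative to GAPDH and expressed versus untreated cells set to 1.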

HCT-116 [3] = test: Modulation of splicing in PLK-1 pre-mRNA in human HCT-116 cells assessed as effect on exon 3 inclusion at 8.6 uM incubated for 4 hrs by qRT-PCR analysis; assay type: functional, cell-based; conditions: filed as modulator
SF3B2 pre-mRNA [4] = test: Modulation of splicing in SF3B2 pre-mRNA in human HCT-116 cells assessed as intron 10 retention at 100 to 500 nM incubated for 24 hrs by qRT-PCR analysis; assay type: functional, cell-based; conditions: dose 100-500 nM
How it was run: (§2)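 HCT-116 cells in supplemented McCoy's 5a with 0.5% final DMSO were treated for 24 h at 100, 250 or 500 nM. Total RNA isolated and DNase-treated (1 µg). qPCR used 2.5 µM each primer on 5 ng cDNA, 40 cycles. Intron retention was computed by the 2^-CT method relative to GAPDH and expressed versus untreated cells set to 1.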

AURKA pre-mRNA [5] = test: Modulation of splicing in AURKA pre-mRNA in human HCT-116 cells assessed as effect on exon 4 skipping at 8.6 uM incubated for 4 hrs by qRT-PCR analysis; assay type: functional, cell-based; conditions: filed as modulator
HCT-116 [6] = test: Cytotoxicity against human HCT-116 cells assessed as reduction in cell viability at 500 nM incubated for 24 hrs by MTS assay; assay type: toxicity, cell-based; conditions: hct-116, 24 h, 0.5 µM
How it was run: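 HCT-116 cells plated at 5 × 10³ cells/well in supplemented McCoy's 5a and grown 24 h at 37 °C, 5% CO₂. Compound given at 500 nM, the top dose of the 24 h splicing series, in 0.5% DMSO for 24 h. Cells washed with PBS, MTS reagent added for 2 h at 37 °C, A490 read against A690.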

DNAJB1 pre-mRNA [7] = test: Modulation of splicing in DNAJB1 pre-mRNA in human HCT-116 cells assessed as intron 2 retention at 100 to 500 nM incubated for 24 hrs by qRT-PCR analysis; assay type: functional, cell-based; conditions: dose 100-500 nM
How it was run: (§3)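 HCT-116 cells in supplemented McCoy's 5a with 0.5% DMSO, treated 24 h at 100, 250 or 500 nM; untreated cells as control. Total RNA isolated, 1 µg DNase I-treated, reverse transcribed. qPCR on 5 ng cDNA with 2.5 µM each primer, 40 cycles of 95 °C 30 s, 55 °C 60 s, 72 °C 60 s. Splice-event primers for intron retention or exon skipping; SF2 primers measure total expression. 2^-CT method relative to GAPDH, untreated set at 1.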

HCT-116 [8] = test: Cytotoxicity against human HCT-116 cells assessed as reduction in cell viability at 8.6 uM incubated for 4 hrs by MTS assay; assay type: toxicity, cell-based; conditions: hct-116, 4 h
SF3A3 pre-mRNA [9] = test: Modulation of splicing in SF3A3 pre-mRNA in human HCT-116 cells assessed as intron 5 retention level at 8.6 uM incubated for 4 hrs by qRT-PCR analysis; assay type: functional, cell-based; conditions: filed as modulator; how it was run: as §1
SF3B1 pre-mRNA [10] = test: Modulation of splicing in SF3B1 pre-mRNA in human HCT-116 cells assessed as intron 13 retention at 100 to 500 nM incubated for 24 hrs by qRT-PCR analysis; assay type: functional, cell-based; conditions: dose 100-500 nM; how it was run: as §2
[11] = Cytotoxicity against human HCT-116 cells assessed as cell growth inhibition incubated for 72 hrs by MTS assay; assay type: toxicity, cell-based
How it was run: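 HCT-116 cells (ATCC; split every other day, no more than five generations, mycoplasma-tested) plated at 5 × 10³ cells/well in supplemented McCoy's 5a and grown 24 h at 37 °C, 5% CO₂. Compound added from DMSO (0.5% DMSO final) for 72 h. Cells washed with PBS, MTS reagent added for 2 h at 37 °C, A490 read against A690. GI₅₀ fitted from dose curves of 3 biological replicates.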

HCT-116 [12] = test: Modulation of splicing in MCL-1L pre-mRNA in human HCT-116 cells assessed as intron 5 retention at 100 to 500 nM incubated for 24 hrs by qRT-PCR analysis; assay type: functional, cell-based; conditions: dose 100-500 nM; how it was run: as §3
SF3A3 pre-mRNA [13] = test: Modulation of splicing in SF3A3 pre-mRNA in human HCT-116 cells assessed as intron 5 retention at 100 to 500 nM incubated for 24 hrs by qRT-PCR analysis; assay type: functional, cell-based; conditions: dose 100-500 nM; how it was run: as §3
SF3A1 pre-mRNA [14] = test: Modulation of splicing in SF3A1 pre-mRNA in human HCT-116 cells assessed as intron 6 retention level at 8.6 uM incubated for 4 hrs by qRT-PCR analysis; assay type: functional, cell-based; conditions: filed as modulator
SF3B2 pre-mRNA [15] = test: Modulation of splicing in SF3B2 pre-mRNA in human HCT-116 cells assessed as intron 10 retention level at 8.6 uM incubated for 4 hrs by qRT-PCR analysis; assay type: functional, cell-based; conditions: filed as modulator; how it was run: as §1
SF3A1 pre-mRNA [16] = test: Modulation of splicing in SF3A1 pre-mRNA in human HCT-116 cells assessed as intron 6 retention at 100 to 500 nM incubated for 24 hrs by qRT-PCR analysis; assay type: functional, cell-based; conditions: dose 100-500 nM; how it was run: as §3
SF3A1 pre-mRNA [17] = test: Modulation of splicing in SF3A1 pre-mRNA in human HCT-116 cells assessed as intron 6 retention level at 42 nM incubated for 4 hrs by qRT-PCR analysis; assay type: functional, cell-based; conditions: filed as modulator
SF3B1 pre-mRNA [18] = test: Modulation of splicing in SF3B1 pre-mRNA in human HCT-116 cells assessed as increase in intron 13 retention level incubated for 24 hrs by qRT-PCR analysis; assay type: functional, cell-based; conditions: filed as modulator, dose 100-500 nM; how it was run: as §2
SF3B2 pre-mRNA [19] = test: Modulation of splicing in SF3B2 pre-mRNA in human HCT-116 cells assessed as increase in intron 10 retention level incubated for 24 hrs by qRT-PCR analysis; assay type: functional, cell-based; conditions: filed as modulator, dose 100-500 nM; how it was run: as §2
SF3B1 pre-mRNA [20] = test: Modulation of splicing in SF3B1 pre-mRNA in human HCT-116 cells assessed as intron 13 retention level at 42 nM incubated for 4 hrs by qRT-PCR analysis; assay type: functional, cell-based; conditions: filed as modulator; how it was run: as §1
SF3A3 pre-mRNA [21] = test: Modulation of splicing in SF3A3 pre-mRNA in human HCT-116 cells assessed as intron 5 retention level at 42 nM incubated for 4 hrs by qRT-PCR analysis; assay type: functional, cell-based; conditions: filed as modulator
DNAJB1 pre-mRNA [22] = test: Modulation of splicing in DNAJB1 pre-mRNA in human HCT-116 cells assessed as reduction in intron 2 retention level at 100 to 500 nM incubated for 24 hrs by qRT-PCR analysis; assay type: functional, cell-based; conditions: filed as modulator, dose 100-500 nM; how it was run: as §3
SF3B2 pre-mRNA [23] = test: Modulation of splicing in SF3B2 pre-mRNA in human HCT-116 cells assessed as intron 10 retention level at 42 nM incubated for 4 hrs by qRT-PCR analysis; assay type: functional, cell-based; conditions: filed as modulator; how it was run: as §1
AURKA pre-mRNA [24] = test: Modulation of splicing in AURKA pre-mRNA in human HCT-116 cells assessed as effect on exon 4 skipping at 42 nM incubated for 4 hrs by qRT-PCR analysis; assay type: functional, cell-based; conditions: filed as modulator
DNAJB1 pre-mRNA [25] = test: Modulation of splicing in DNAJB1 pre-mRNA in human HCT-116 cells assessed as intron 2 retention level at 42 nM incubated for 4 hrs by qRT-PCR analysis; assay type: functional, cell-based; conditions: filed as modulator
HCT-116 [26] = test: Cytotoxicity against human HCT-116 cells assessed as reduction in cell viability at 42 nM incubated for 4 hrs by MTS assay; assay type: toxicity, cell-based; conditions: hct-116, 4 h, 0.042 µM
HCT-116 [27] = test: Downregulation of SF2 mRNA expression in human HCT-116 cells at 100 to 500 nM incubated for 24 hrs by qRT-PCR analysis; assay type: functional, cell-based; conditions: dose 100-500 nM; how it was run: as §3
HCT-116 [28] = test: Downregulation of PLK-1 mRNA expression in human HCT-116 cells at 100 to 500 nM incubated for 24 hrs by qRT-PCR analysis; assay type: functional, cell-based; conditions: dose 100-500 nM; how it was run: as §3

## CC[C@H](OC)[C@@H](C)[C@H]1O[C@@H]1[C@H](O)[C@H](C)/C=C/C=C(\C)[C@H]1OC(=O)C[C@H](O)CC[C@@](C)(O)[C@H](OC(C)=O)/C=C/[C@@H]1C
DNAJB1 pre-mRNA [1]
  Activity: > 3
SF3B1 pre-mRNA [2]
  Activity: < 3
HCT-116 [3]
  Activity: Active
SF3B2 pre-mRNA [4]
  Activity: inactive
AURKA pre-mRNA [5]
  Activity: Active
HCT-116 [6]
  Activity: Non-Toxic
DNAJB1 pre-mRNA [7]
  Activity: inactive
HCT-116 [8]
  Activity: Non-Toxic
SF3A3 pre-mRNA [9]
  Activity: < 3
SF3B1 pre-mRNA [10]
  Activity: inactive
[11]
  GI50 at 72 h: 588 nM
HCT-116 [12]
  Activity: inactive
SF3A3 pre-mRNA [13]
  Activity: inactive
SF3A1 pre-mRNA [14]
  Activity: > 3
SF3B2 pre-mRNA [15]
  Activity: > 3
SF3A1 pre-mRNA [16]
  Activity: inactive

## CC[C@H](OC)[C@@H](C)[C@H]1O[C@@H]1[C@@H](O)[C@H](C)/C=C/C=C(\C)[C@H]1OC(=O)C[C@H](O)CC[C@@](C)(O)[C@@H](OC(C)=O)/C=C/[C@@H]1C
SF3A1 pre-mRNA [17]
  Activity: > 3
SF3B1 pre-mRNA [18]
  Activity: Dose-Dependent Effect
SF3B2 pre-mRNA [19]
  Activity: Dose-Dependent Effect
SF3B1 pre-mRNA [20]
  Activity: < 3
SF3A3 pre-mRNA [21]
  Activity: < 3
DNAJB1 pre-mRNA [22]
  Activity: Active
SF3B2 pre-mRNA [23]
  Activity: > 3
HCT-116 [6]
  Activity: Non-Toxic
AURKA pre-mRNA [24]
  Activity: Active
DNAJB1 pre-mRNA [25]
  Activity: > 3
HCT-116 [26]
  Activity: Non-Toxic
HCT-116 [27]
  Activity: inactive
[11]
  GI50 at 72 h: 2.2 nM
HCT-116 [28]
  Activity: inactive
